Results of several laboratories.
GLO1: Lactoylglutathione lyase (GLO1, Homo sapiens, UniProt Q04760)
MAOB: Amine oxidase [flavin-containing] B (MAOB, Homo sapiens, UniProt P27338)

Compound	target	assay	setting	inhibition
O=C(N[C@@H](CSCc1ccccc1)C(=O)NO)c1ccccc1	GLO1	enzyme activity, inhibitor	1 µM	31.4%
O=C(Nc1cccc(F)c1)c1ccc2c(c1)C(=O)NC2=O	MAOB	enzyme activity, inhibitor	1 µM	< 5%
Cc1cc(F)cc2c(CCC(=O)N[C@@H]3C(=O)NC[C@H]3O)c(-c3ccc(F)cc3)[nH]c12	Beta-1 adrenergic receptor (ADRB1, Homo sapiens, UniProt P08588)	cell-free assay	10 µM	-1.5%
O=C(Nc1ccccc1)c1ccc2c(c1)C(=O)NC2=O	MAOB	enzyme activity, inhibitor	1 µM	25%
NC/C(=C\F)COc1cccc(Cn2c(=S)[nH]c(=O)c3[nH]cnc32)c1	Histamine H1 receptor (HRH1, Homo sapiens, UniProt P35367)	ligand displacement, radioligand	10 µM	< 50%
O=C(N[C@@H](CSCc1ccc([N+](=O)[O-])cc1)C(=O)NO)c1ccccc1	GLO1	enzyme activity, inhibitor	1 µM	46.1%
O=C(Nc1cccc(Cl)c1)c1ccc2c(c1)C(=O)NC2=O	MAOB	enzyme activity, inhibitor	1 µM	63.9%
Cc1cc(O)c(-c2ccc([C@@H](C)CN(C)C)cc2)c2c1[nH]c(=O)c1sccc12	Serine/threonine-protein kinase NLK (NLK, Homo sapiens, UniProt Q9UBE8)	cell-free assay, inhibitor	0.1 µM, lysate	-4.94%
CCN1/C(=C/C(C)=O)Sc2ccc(F)cc21	Endothelin receptor type B (EDNRB, Homo sapiens, UniProt P24530)	ligand displacement, radioligand	10 µM	0%
C#Cc1cc(-c2cc(Nc3nc(N[C@@H](C)c4ccc(F)cn4)ncc3Cl)n[nH]2)ccc1C=O	Ribosomal protein S6 kinase alpha-6 (RPS6KA6, Homo sapiens, UniProt Q9UK32)	enzyme activity, inhibitor	0.2 µM	16.8%
